Data as given in PubChem BioAssay.
The source made the active and inactive calls.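 Rule for the calls, unless noted: active = compounds giving at least 50% inhibition in the cell-based MKP-3 phosphatase rescue imaging test; inactive = the rest.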

Assays:
[1] = inhibitors of TNFa-induced NFkB p65 translocation, primary screen, imaging, HUVEC, MLSMR starter and 10KST1 sets (AID 438;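 active = inhibition above 20% together with a positive visual image hit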;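 note: compound added about 3h40 before a 20 min TNFalpha stimulation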;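 for inhibition: signal is the nuclear over cytoplasmic p65 intensity ratio per well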); settings: HUVEC TNFa-induced p65 nuclear translocation; cell count: measured here: nuclei count (cytotoxicity indicator), at 2.08 µM; inhibition: at 2 µM, stronger effect = higher value, 0% TNFa-plus-vehicle, 100% no-TNFa wells
[2] = inhibitors of E-selectin induction by TNFa, primary screen, imaging, HUVEC, immunofluorescence, MLSMR starter and 10KST1 sets (AID 487;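 active = visually confirmed hit in the image check and inhibition above 20%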;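 for inhibition: signal is fraction of cell area covered by stained E-selectin grains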;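 for nuclei count: 100% = median nuclei count of all wells on the same plate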); settings: HUVEC TNFalpha-induced E-selectin immunofluorescence imaging, at 2 µM; inhibition: stronger effect = higher value; nuclei count: measured here: cell number, toxicity
[3] = DUSP6 inhibitors restoring Erk phosphorylation by chemical complementation, primary imaging in DUSP6-transfected HeLa (AID 609); settings: HeLa MKP-3 transfected, phospho-Erk imaging KS statistic, at 10 µM, cells stimulated with TPA for 15 min;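 for inhibition: phospho-Erk level distribution per well compared with pooled transfected vehicle control wells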
[4] = target: Dual specificity protein phosphatase 6 (Homo sapiens) (UniProt Q16828); assay: as above; settings: HeLa MKP-3 transfected, phospho-Erk imaging KS statistic; at 10 µM; stronger effect = higher value; cells stimulated with TPA for 15 min
Chain of Dual specificity protein phosphatase 6 (Homo sapiens) (Q16828 whole entry, looked up): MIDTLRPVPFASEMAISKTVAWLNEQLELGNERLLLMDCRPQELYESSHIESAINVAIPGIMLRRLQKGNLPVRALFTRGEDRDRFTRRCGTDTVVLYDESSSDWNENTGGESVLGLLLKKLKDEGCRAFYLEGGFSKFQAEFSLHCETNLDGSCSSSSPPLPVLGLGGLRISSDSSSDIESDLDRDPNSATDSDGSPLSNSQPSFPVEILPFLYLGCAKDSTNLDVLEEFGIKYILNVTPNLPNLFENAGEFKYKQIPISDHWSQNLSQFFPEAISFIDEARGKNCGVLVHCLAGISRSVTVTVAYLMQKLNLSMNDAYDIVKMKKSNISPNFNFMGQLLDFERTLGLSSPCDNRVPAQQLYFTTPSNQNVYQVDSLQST

[5] = target: Voltage-gated potassium channel subunit beta-2 (Rattus norvegicus) (UniProt P62483); assay: KvBeta enzyme negative modulators, primary screen, biochemical, NADPH fluorescence (AID 622;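 active = fluorescence slope higher than the sample average by over 3 SD, cut at about -0.22 in these data, passing the limit was not always enough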;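 note: slope of raw intensity against log time taken from 70 to 1610 s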); settings: recombinant KvBeta, 4-cyanobenzaldehyde reduction, at 10 µM, stronger effect = higher value
Chain of Voltage-gated potassium channel subunit beta-2 (Rattus norvegicus) (P62483 whole entry, looked up): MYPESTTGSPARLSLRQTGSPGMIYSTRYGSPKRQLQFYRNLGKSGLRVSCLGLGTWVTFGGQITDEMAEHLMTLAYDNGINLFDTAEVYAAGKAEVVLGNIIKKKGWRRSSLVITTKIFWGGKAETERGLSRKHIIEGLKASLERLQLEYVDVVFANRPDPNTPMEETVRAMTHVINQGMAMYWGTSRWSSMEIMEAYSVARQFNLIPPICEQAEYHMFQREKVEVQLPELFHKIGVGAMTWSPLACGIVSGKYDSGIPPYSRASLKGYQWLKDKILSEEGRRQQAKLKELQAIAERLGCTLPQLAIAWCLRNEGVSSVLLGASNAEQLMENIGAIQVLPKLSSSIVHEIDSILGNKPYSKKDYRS

[6] = target: Voltage-gated potassium channel subunit beta-2 (Rattus norvegicus) (UniProt P62483); assay: KvBeta positive modulators, primary screen, biochemical, NADPH fluorescence (AID 623;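 active = NADPH fluorescence slope more negative than the mean of all samples by about 3 SD, 99.7% confidence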;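 note: fluorescence intensity change per second fitted from 20 to 320 s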); settings: Recombinant KvBeta, NADPH fluorescence decrease slope, 10 min; at 10 µM; stronger effect = lower value
[7] = target: Muscarinic acetylcholine receptor M4 (Homo sapiens) (UniProt P08173); assay: compounds altering M4/GIRK thallium flux, either direction, primary screen, M4 allosteric agonist project, cell-based, HEK293 M4/GIRK, BTC-AM (AID 625;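 active = fluorescence slope after compound addition differing from the mean of all tested samples at 99.7% confidence, mostly higher but some lower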;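 note: thallium influx through GIRK channels coupled to M4 in HEK293 cells with BTC-AM dye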); settings: at 10 µM, actives lie on both sides
Chain of Muscarinic acetylcholine receptor M4 (Homo sapiens) (P08173 whole entry, looked up): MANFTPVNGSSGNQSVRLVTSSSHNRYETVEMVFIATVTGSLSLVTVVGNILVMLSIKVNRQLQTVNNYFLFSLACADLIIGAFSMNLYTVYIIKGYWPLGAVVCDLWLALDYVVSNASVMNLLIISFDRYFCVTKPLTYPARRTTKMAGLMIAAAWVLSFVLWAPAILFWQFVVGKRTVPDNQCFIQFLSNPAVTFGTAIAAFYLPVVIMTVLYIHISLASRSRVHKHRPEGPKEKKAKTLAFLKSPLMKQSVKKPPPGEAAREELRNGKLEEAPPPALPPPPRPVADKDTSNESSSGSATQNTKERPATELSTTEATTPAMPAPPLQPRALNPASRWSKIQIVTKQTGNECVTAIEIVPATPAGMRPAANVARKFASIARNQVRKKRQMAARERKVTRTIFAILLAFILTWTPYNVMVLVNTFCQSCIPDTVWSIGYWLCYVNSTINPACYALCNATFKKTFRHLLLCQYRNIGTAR
Procedure, shortened: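 System: HEK293 cells with M4 receptor and GIRK channels | Incubation: Cells overnight at 37 °C, BTC-AM loading 1 h, reads 2 min total | Technique: Kinetic BTC-AM fluorescence sampled at 1 Hz, 10 s pre-addition baseline | Measure: Post-addition slope, 15–24 s, of baseline-normalized fluorescence | Control set: Carbachol positive, DMSO negative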

[8] = inhibitors of larval lipid processing in zebrafish, primary screen, whole organism, PED6 fluorescence, gall bladder and intestine (AID 686;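 active = a full or partial loss of lipid-probe fluorescence in the fish gall bladder, intestine or both, judged by eye; inactive = no fluorescence loss, or compound toxic to the fish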;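 note: larvae 5 to 7 days old with five fish per well; signal comes from phospholipase A2 cleavage of quenched PED6 carried via bile; overnight exposure to compound and PED6 before scoring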); settings: Zebrafish larvae PED6 lipid processing, fluorescence scoring; screened at 20 µM (by protocol)
Procedure, shortened: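 Test system – live zebrafish larvae aged 5-7 days, whole organism · Buffer or medium – E3 fish medium · Reagent – quenched phospholipase substrate PED6, 100 nM final, ingested by larvae · Doses – 20 µM single dose · Incubation – overnight compound and PED6 incubation · Technique – visual fluorescence microscopy scoring of gall bladder, gut · Read-out basis – visual per-well fluorescence inhibition score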

[9] = inhibitors of Chlamydomonas gravitaxis, primary screen, whole organism, Chlamydomonas reinhardtii, WT vs cilia-less mutant, absorbance, 96-well (AID 463189;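 active = inhibition at or above 50% relative to wild type and mutant plate controls; inactive = inhibition below 50%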;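 note: 0% = wild type cc124 cells in DMSO and 100% = ciliumless bld1 mutant cells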); settings: OD600 absorbance, 2 days, at 10 µM, stronger effect = higher value
[10] = measured here: cell density z-score
[11] = measured here: nuclear c-Myc green intensity z-score
[12] = measured here: nuclear pErk red intensity z-score, stronger effect = higher value

In the case of `Fc1ccc2[nH]c3c(N4CCSCC4)ncnc3c2c1`, the cell count [1] is reported as 664, the inhibition [1] is reported as -4.3% (inactive) and the inhibition [2] is reported as 0.7% (inactive). The nuclei count [2] was 153%, the z-score [3, 10] was -0.905 and the z-score [3, 11] was 0.444. The z-score [3, 12] was 1.27, the inhibition [4] was -3.95% (inactive) and the fluorescence slope [5] was -0.418 (inactive). The NADPH fluorescence slope [6] was -2.2e-05 (inactive), the fluorescence slope [7] was 0.00396 (inactive) and the outcome [8] was “inactive; toxic”. For the same molecule, the inhibition [9] was 5.41% (inactive).

In the case of `CC(O)(C#CCN1CCOCC1)c1ccccc1` (centres undefined), the cell count [1] is reported as 634, the inhibition [1] is reported as 1.5% (inactive) and the inhibition [2] is reported as -34.4% (inactive). The nuclei count [2] was 149%, the z-score [3, 10] was 0.104 and the z-score [3, 11] was 0.285. The z-score [3, 12] was 0.53, the inhibition [4] was -5.81% (inactive) and the fluorescence slope [5] was -0.455 (inactive). For the same molecule, the NADPH fluorescence slope [6] was -5.1e-05 (inactive), the fluorescence slope [7] was 0.00484 (inactive) and the outcome [8] was “inactive”. For the same molecule, the inhibition [9] was 17.4% (inactive).

In the case of `CCOC(=O)CNS(=O)(=O)c1cc(-c2n[nH]c(=O)c3ccccc23)ccc1C`, the cell count [1] is reported as 550, the inhibition [1] is reported as -12.6% (inactive) and the inhibition [2] is reported as -67% (inactive). The nuclei count [2] was 151%, the z-score [3, 10] was 2.42 and the z-score [3, 11] was 0.186. The z-score [3, 12] was 0.634, the inhibition [4] was 20.2% (inactive) and the fluorescence slope [5] was -0.47 (inactive). The NADPH fluorescence slope [6] was -0.000102 (inactive), the fluorescence slope [7] was 0.00467 (inactive) and the outcome [8] was “inactive”. For the same molecule, the inhibition [9] was 2.8% (inactive).

For `CC(C)Cc1[nH]c(=O)c(C#N)c2c1COC(C)(C)C2`, the cell count [1] was 568, the inhibition [1] was -11.1% (inactive) and the inhibition [2] was -69.9% (inactive). The nuclei count [2] was 141%, the z-score [3, 10] was 0.028 and the z-score [3, 11] was -0.951. The z-score [3, 12] was -0.389, the inhibition [4] was -13.3% (inactive) and the fluorescence slope [5] was -0.43 (inactive). The NADPH fluorescence slope [6] was -5.3e-05 (inactive), the fluorescence slope [7] was 0.00369 (inactive) and the outcome [8] was “inactive”. The inhibition [9] was 23.1% (inactive).

For `O=C(C(c1ccccc1)N1CCOCC1)N1CCOCC1` (centres undefined), the cell count [1] was 733, the inhibition [1] was -13.6% (inactive) and the inhibition [2] was -25.3% (inactive). For the same molecule, the nuclei count [2] was 159%, the z-score [3, 10] was -0.0327 and the z-score [3, 11] was 1.84. The z-score [3, 12] was -0.87, the inhibition [4] was -9.53% (inactive) and the fluorescence slope [5] was -0.431 (inactive). The NADPH fluorescence slope [6] was -2.2e-05 (inactive), the fluorescence slope [7] was 0.00553 (inactive) and the outcome [8] was “inactive”. The inhibition [9] was -3.52% (inactive).

For `O=C(Nc1ncccc1Cl)c1cccc(F)c1`, the cell count [1] was 527, the inhibition [1] was 0.8% (inactive) and the inhibition [2] was 19.5% (inactive). It also gave a nuclei count [2] of 88.6%, a z-score [3, 10] of -1.41 and a z-score [3, 11] of 0.161. The z-score [3, 12] was -0.3, the inhibition [4] was 3.42% (inactive) and the fluorescence slope [5] was -0.419 (inactive). For the same molecule, the NADPH fluorescence slope [6] was 1.2e-05 (inactive), the fluorescence slope [7] was 0.0047 (inactive) and the outcome [8] was “inactive”. The inhibition [9] was 34.1% (inactive).

In the case of `CCOC(=O)c1c(CN2CCN(CCO)CC2)n(C)c2cc(Br)c(OC)cc12`, the cell count [1] is reported as 380, the inhibition [1] is reported as -7.5% (inactive) and the inhibition [2] is reported as -1.9% (inactive). For the same molecule, the nuclei count [2] was 103%, the z-score [3, 10] was -0.09 and the z-score [3, 11] was 0.157. The z-score [3, 12] was 0.909, the inhibition [4] was -2.29% (inactive) and the fluorescence slope [5] was -0.4 (inactive). For the same molecule, the NADPH fluorescence slope [6] was 5.8e-06 (inactive), the fluorescence slope [7] was 0.00459 (inactive) and the outcome [8] was “inactive”. The inhibition [9] was 26.8% (inactive).

In the case of `CCOC(=O)c1ccc(NC(=O)COc2ccccc2OC)cc1`, the cell count [1] is reported as 668, the inhibition [1] is reported as -1.6% (inactive) and the inhibition [2] is reported as 26.3% (inactive). It also gave a nuclei count [2] of 179%, a z-score [3, 10] of 1.9 and a z-score [3, 11] of 0.486. For the same molecule, the z-score [3, 12] was -1.19, the inhibition [4] was 33.3% (inactive) and the fluorescence slope [5] was -0.465 (inactive). The NADPH fluorescence slope [6] was -0.000105 (inactive), the fluorescence slope [7] was 0.00666 (inactive) and the outcome [8] was “inactive”. The inhibition [9] was -9.5% (inactive).

For `COc1ccc(C2CC(c3ccc(C)cc3)Nc3nc(N)nn32)cc1` (centres undefined), the cell count [1] was 390, the inhibition [1] was 2.2% (inactive) and the inhibition [2] was -104% (inactive). The nuclei count [2] was 145%, the z-score [3, 10] was -0.765 and the z-score [3, 11] was 2.44. The z-score [3, 12] was -0.827, the inhibition [4] was 9.82% (inactive) and the fluorescence slope [5] was -0.447 (inactive). The NADPH fluorescence slope [6] was -7.3e-05 (inactive), the fluorescence slope [7] was 0.00548 (inactive) and the outcome [8] was “inactive”. For the same molecule, the inhibition [9] was -10.9% (inactive).

With `CCN(CC)c1nc(N2CCOCC2)c(C#N)c2c1CN(C)CC2` the cell count [1] was 580, the inhibition [1] was -9.1% (inactive) and the inhibition [2] was -116% (inactive). The nuclei count [2] was 152%, the z-score [3, 10] was 1.03 and the z-score [3, 11] was -1.51. For the same molecule, the z-score [3, 12] was 0.0125, the inhibition [4] was 7.21% (inactive) and the fluorescence slope [5] was -0.43 (inactive). For the same molecule, the NADPH fluorescence slope [6] was -0.000217 (inactive), the fluorescence slope [7] was 0.00408 (inactive) and the outcome [8] was “inactive”. The inhibition [9] was 43.3% (inactive).

With `O=C(NCc1ccccn1)c1coc(=O)c(Br)c1` the cell count [1] was 542, the inhibition [1] was -1% (inactive) and the inhibition [2] was 22.6% (inactive). The nuclei count [2] was 119%, the z-score [3, 10] was -0.164 and the z-score [3, 11] was 0.668. For the same molecule, the z-score [3, 12] was -0.53, the inhibition [4] was 9.61% (inactive) and the fluorescence slope [5] was -0.481 (inactive). The NADPH fluorescence slope [6] was -4e-05 (inactive), the fluorescence slope [7] was 0.00581 (inactive) and the outcome [8] was “inactive”. For the same molecule, the inhibition [9] was 10.6% (inactive).

With `COc1ccccc1C1/C(=C(/O)c2ccc(C)cc2)C(=O)C(=O)N1CCN1CCOCC1` (centres undefined) the cell count [1] was 652, the inhibition [1] was -11.9% (inactive) and the inhibition [2] was -32.2% (inactive). The nuclei count [2] was 133%, the z-score [3, 10] was -0.486 and the z-score [3, 11] was -0.67. The z-score [3, 12] was 0.136, the inhibition [4] was -2.09% (inactive) and the fluorescence slope [5] was -0.506 (inactive). For the same molecule, the NADPH fluorescence slope [6] was -4e-05 (inactive), the fluorescence slope [7] was 0.0067 (inactive) and the outcome [8] was “inactive”. For the same molecule, the inhibition [9] was 0.641% (inactive).

In the case of `COc1ccccc1-c1c(C)oc2c(CN3CCN(C)CC3)c(O)ccc2c1=O`, the cell count [1] is reported as 672, the inhibition [1] is reported as -0.2% (inactive) and the inhibition [2] is reported as -20.6% (inactive). For the same molecule, the nuclei count [2] was 150%, the z-score [3, 10] was 0.0584 and the z-score [3, 11] was -0.255. The z-score [3, 12] was -0.66, the inhibition [4] was 14.7% (inactive) and the fluorescence slope [5] was -0.0259 (inactive). The NADPH fluorescence slope [6] was 1.6e-05 (inactive), the fluorescence slope [7] was 0.00509 (inactive) and the outcome [8] was “inactive”. The inhibition [9] was -5.96% (inactive).
